Calls of active or inactive are those of the source. No cut-off for these calls is given here.

The test system of assay [1] is Radical scavenging activity. Put plainly: Antioxidant activity assessed as DPPH radical scavenging activity after 30 mins by spectrophotometry. It counts as functional. Summed up:
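Ethanolic DPPH ([…], stock) was mixed 1:1 with increasing concentrations of compound in ethanol and held in the dark 30 min at room temperature. Absorbance was read at 520 nm, with control OD accepted within 0.350–0.360. Activity was taken as % inhibition of absorbance and IC50 came from a variable-slope sigmoidal fit. Triplicates, two independent experiments.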

Assay [2] has as its system LNCaP. Put plainly: Antiproliferative activity against human LNCAP cells after 72 hrs in presence of DHT. It counts as functional, cell-based. In a few lines: (§1)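 LNCaP cells (fewer than 18 passages) were seeded at 25 × 10³ cells/well on electrode-microarray plates in phenol red-free medium with 10% stripped FBS. After 24 h they were exposed to compounds with or without 0.1 nM DHT, in 0.2% final DMSO. Proliferation was tracked as impedance in real time over 72 h. Duplicates, three experiments; doubling time was derived from the growth rate.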

The subject of assay [3] is LNCaP. Put plainly: Cytotoxicity against human LNCAP cells assessed as reduction in cell viability after 24 hrs by WST-1 assay.
For assay [4], the system named is LNCaP. Put plainly: Cytotoxicity against human LNCAP cells assessed as reduction in cell viability at 100 uM after 24 hrs by WST-1 assay. The assay is classed as functional. In a few lines:
(§2)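 LNCaP cells were acclimatised 24 h in complete medium, after which the medium was refreshed. Compounds were added from DMSO (0.1% final, 0.1% DMSO controls) over 0.1–100 μM for a 24 h exposure. Quadruplicate wells, three experiments. IC50 came from a variable-slope sigmoidal concentration–response fit.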

The subject of assay [5] is PC-3. Put plainly: Antiproliferative activity against human PC3 cells after 72 hrs by trypan blue assay. The assay is classed as cell-based. The settings on record: PC-3, 72 h.
Assay [6] has as its system LNCaP. Put plainly: Reduction of androgen receptor protein expression in human LNCAP cell cytoplasm at > 10 uM after 24 hrs by chemoluminescence assay in presence of DHT. It counts as functional, cell-based. In a few lines: (§3)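 Near-confluent LNCaP cells were switched to steroid-free medium for 24 h, then exposed 24 h to compounds with or without 10 nM DHT. Nuclear and cytoplasmic fractions were extracted and assayed by BCA. Protein (40 μg) was run on SDS-PAGE, blotted to PVDF, and probed overnight at 4 °C with anti-AR, then with an HRP anti-rabbit secondary. Duplicates, three experiments.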

For assay [7], the system named is LNCaP. Put plainly: Induction of androgen receptor protein expression in human LNCAP cell nucleus at 1 to 30 uM after 24 hrs by chemoluminescence assay in presence of DHT relative to control. The assay is classed as functional. In a few lines: as §3
The test system of assay [8] is LNCaP. Put plainly: Antiandrogenic activity in human LNCAP cells assessed as reduction in DHT-stimulated PSA release after 24 hrs by ELISA.
Assay [9] has as its system LNCaP. Put plainly: Induction of androgen receptor protein expression in human LNCAP cell nucleus at 1 to 30 uM after 24 hrs by chemoluminescence assay in presence of DHT relative to cytoplasm. The assay is classed as functional. Summed up: as §3
Assay [10] has as its system LNCaP. Put plainly: Induction of androgen receptor protein expression in human LNCAP cell nucleus at > 10 uM after 24 hrs by chemoluminescence assay in presence of DHT. It counts as functional, cell-based. In a few lines:
as §3

In assay [11] the test system is LNCaP. Put plainly: Antiproliferative activity against human LNCAP cells at 0.3 uM after 72 hrs in presence of DHT. It counts as functional, cell-based. In a few lines: as §1
In assay [12] the test system is LNCaP. Put plainly: Antiproliferative activity against human LNCAP cells at 10 uM after 72 hrs in presence of DHT. The assay is classed as functional, cell-based. In a few lines:
as §1

Assay [13] deals with LNCaP. Put plainly: Antiproliferative activity against human LNCAP cells at 1 to 10 uM after 72 hrs in presence of DHT. It counts as functional, cell-based. Summed up:
as §1

Assay [14] relates to LNCaP. Put plainly: Cytotoxicity against human LNCAP cells at 1 uM after 24 hrs by WST-1 assay. The assay is classed as functional, cell-based. Summed up:
as §2

Consider `O=C(/C=C/c1ccc(O)c(O)c1)OCCCc1ccccc1`, for which the 50% inhibitory concentration (IC50) in assay [1] turned out to be 11.9 µM; in assay [3] it was 26.6 µM. Also, the Activity result in [2] was “Dose-dependent effect”. In assay [4], the inhibition at 100 µM was over 80%.
In the case of `O=C(/C=C/c1ccc(O)c(O)c1)OCCc1ccccc1` [CAFFEIC ACID PHENETHYL ESTER], the IC50 in assay [5] was found to be 51.4 µM; in assay [1], 16.5 µM; in [8], 6.2 µM; in assay [3], 33.7 µM. Moreover, the outcome in assay [6], in [10] and in assay [11] was Active. The “fold change (FC)” value in assay [7] and in assay [9] was 5 in each case. The Activity result in assay [2] was “Dose-dependent effect”.
For the molecule `O=C(/C=C/c1ccc(O)c(O)c1)OCC(c1ccccc1)c1ccccc1`, the values for the IC50 in assay [1] and in [3] were 18.5 µM and 20.8 µM, respectively. Further, the outcome in [12] was Active. Besides, in [2], the Activity entry is “Dose-dependent effect”. Besides, the inhibition at 100 µM in [4] is over 80%.
As for `CC(C)CCOC(=O)/C=C/c1ccc(O)c(O)c1`, the IC50 in assay [1] is 23.8 µM; in [3], 45.4 µM.
With `O=C(/C=C/c1ccc(O)c(O)c1)OCCc1ccc(F)cc1`, the IC50 in [1] came to 12.8 µM; in assay [3], 20.8 µM. Also, the Activity result in assay [2] was “Dose-dependent effect”. Also, in [4], the inhibition at 100 µM is over 80%.
For the molecule `O=C(/C=C/c1ccc(O)c(O)c1)OCCC1CCCCC1`, the IC50 in assay [1] was determined as 15.1 µM; in assay [8], 2 µM; in assay [3], 6.8 µM. Also, the result in assay [6], in assay [10], in [11] and in assay [12] was Active. Also, the “fold change (FC)” value in assay [7] and in [9] was 5 in each case. The Activity result in assay [2] is “Dose-dependent effect”. Besides, the inhibition at 100 µM in assay [4] is over 95%.
In the case of `C=C(C)CCOC(=O)/C=C/c1ccc(O)c(O)c1`, in assay [13], the outcome was inactive. Also, the IC50 in assay [1] amounted to 9.5 µM; in assay [3], 20.6 µM. In addition, the inhibition at 100 µM in assay [4] is over 80%.
Take `Cc1ccc(CCOC(=O)/C=C/c2ccc(O)c(O)c2)cc1`: the values for the IC50 in assay [1] and in [3] were 11.3 µM and 14 µM, respectively. For the same molecule, the Activity result in assay [2] is “Dose-dependent effect”. Moreover, the inhibition at 100 µM in [4] was over 80%.
As for `O=C(O)/C=C/c1ccc(O)c(O)c1` [CAFFEIC ACID], the IC50 in [1] was 15.3 µM; in assay [3], over 100 µM. The outcome in assay [14] was inactive.
As to `CCCOC(=O)/C=C/c1ccc(O)c(O)c1`, the IC50 worked out at 14.2 µM in [1] and 60.7 µM in [3]. Moreover, in assay [2], the Activity result was “Dose-dependent effect”.
The matching figures for `O=C(/C=C/c1ccc(O)c(O)c1)Oc1ccccc1`: 12.5 µM, 65.9 µM and “Dose-dependent effect”.
As to `O=C(/C=C/c1ccc(O)c(O)c1)NCCc1ccccc1` [CAFFEIC ACID PHENETHYL AMIDE], the IC50 in assay [1] was 13.8 µM; in [3] it was over 100 µM. For the same molecule, the Activity result in assay [2] was “Dose-dependent effect”.
With `O=C(/C=C/c1ccc(O)c(O)c1)OCc1ccccc1` [BENZYL CAFFEATE], the IC50 in assay [1] is 15.3 µM; in assay [3], 45.6 µM. For the same molecule, in assay [2], the Activity entry was “Dose-dependent effect”.
Turning to `CCOC(=O)/C=C/c1ccc(O)c(O)c1` [ETHYL CAFFEATE], the outcome in [13] was inactive. In addition, the IC50 in assay [1] was 13.3 µM; in assay [3], over 100 µM.
Take `CC(C)OC(=O)/C=C/c1ccc(O)c(O)c1`: the results for the IC50 in assay [1] and in assay [3] were 13 µM and 51.9 µM, respectively.
In the same order, the values of `CCCCOC(=O)/C=C/c1ccc(O)c(O)c1` [BUTYL CAFFEATE] are 12.6 µM and 45.4 µM.
Consider `COc1ccc(CCOC(=O)/C=C/c2ccc(O)c(O)c2)cc1`, for which the outcome in assay [13] was inactive. For the same molecule, the IC50 in [1] was 17.4 µM; in assay [3], 47.3 µM.
For the molecule `O=C(/C=C/c1ccc(O)c(O)c1)OCCc1cccc2ccccc12`, the IC50 in assay [1] stood at 13.2 µM; in [3] it was 9.3 µM. The result in assay [12] was Active. For the same molecule, the Activity result in assay [2] was “Dose-dependent effect”. Moreover, the inhibition at 100 µM in [4] was over 80%.
In the case of `COC(=O)/C=C/c1ccc(O)c(O)c1` [METHYLCAFFEATE], the outcome in assay [13] was inactive. The values for the half-inhibitory concentration (IC50) in assay [1] and in [3] were 21.3 µM and over 100 µM, respectively.

The values are drawn from ChEMBL document CHEMBL2440059, “Antiproliferative, antiandrogenic and cytotoxic effects of novel caffeic acid derivatives in LNCaP human androgen-dependent prostate cancer cells” (Bioorg Med Chem, 2013).
